Laboratory results taken from ChEMBL document CHEMBL4811266 (Bioorg Med Chem Lett, 2021).
Numbered stars: 1 amine (or outer) side, 2 acyl side, 3 side chain; on linkers, the order of the positions; unused ones are H or OH. Square brackets hold non-standard residues; d marks the D form. Peptide text beside a SMILES is read from it. X1 = O=C([C@@H]1Cc2cc(O)ccc2CN1[*:1])[*:2]; Tic(7-OH) = O=C(O)[C@@H]1Cc2ccc(O)cc2CN1

Tests used:
[1] = target: T1, Type-1 angiotensin II receptor (Homo sapiens, UniProt P30556); assay: Displacement of [125-I]-[Sar1, Ile8] from recombinant human AT1R transfected in human HEK293 cells incubated for 2 hrs by liquid scintillation counter analysis; format: cell-based
T1 sequence (P30556 whole entry): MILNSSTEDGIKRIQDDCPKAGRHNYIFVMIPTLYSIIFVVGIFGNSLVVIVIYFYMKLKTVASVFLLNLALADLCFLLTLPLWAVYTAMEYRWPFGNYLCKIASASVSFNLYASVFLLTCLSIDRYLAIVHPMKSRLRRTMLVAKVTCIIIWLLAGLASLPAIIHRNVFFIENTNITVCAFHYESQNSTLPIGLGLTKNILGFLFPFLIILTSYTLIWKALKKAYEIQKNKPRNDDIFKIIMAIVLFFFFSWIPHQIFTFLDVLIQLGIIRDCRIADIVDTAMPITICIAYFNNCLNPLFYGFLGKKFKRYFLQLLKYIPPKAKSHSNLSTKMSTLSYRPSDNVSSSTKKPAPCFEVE

[2] = target: T2, Type-2 angiotensin II receptor (Homo sapiens, UniProt P50052); assay: Displacement of [125-I]-[Sar1, Ile8] from recombinant human AT2R transfected in human HEK293 cells incubated for 2 hrs by liquid scintillation counter analysis; format: cell-based
T2 sequence (P50052 whole entry): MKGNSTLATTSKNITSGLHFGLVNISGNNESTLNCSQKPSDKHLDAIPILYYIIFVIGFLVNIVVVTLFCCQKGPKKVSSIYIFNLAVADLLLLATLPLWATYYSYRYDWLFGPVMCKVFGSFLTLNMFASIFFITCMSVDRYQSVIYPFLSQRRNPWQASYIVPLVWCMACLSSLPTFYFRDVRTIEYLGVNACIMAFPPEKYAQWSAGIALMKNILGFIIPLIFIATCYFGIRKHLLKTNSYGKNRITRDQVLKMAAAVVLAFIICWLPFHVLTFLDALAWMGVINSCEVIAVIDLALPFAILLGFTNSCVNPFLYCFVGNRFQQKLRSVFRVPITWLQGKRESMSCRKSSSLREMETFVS

[3] = Stability of compound in human plasma assessed as parent compound remaining incubated for 24 hrs by LC-MS/MS analysis; format: ADME, cell-free; conditions: read-out: Stabilty
Procedure, shortened: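 Peptides were incubated in human plasma and sampled at different time intervals up to 24 h. Remaining concentration was monitored by LC-MS using selected abundant transitions and expressed relative to the initial concentration.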

[4] = species: Homo sapiens; assay: Selectivity index, ratio of IC50 for displacement of [125-I]-[Sar1, Ile8] from recombinant human AT1R transfected in human HEK293 cells to IC50 for displacement of [125-I]-[Sar1, Ile8] from recombinant human AT2R transfected in human HEK293 cells

IC50 [1]	IC50 [2]	remaining at 24 h [3]	Compound	Ratio IC50 [4]
> 10000 nM	45.7 nM	> 50%	CC[C@H](C)[C@H](NC(=O)[C@H](Cc1ccc(O)cc1)NC(=O)[C@@H](NC(=O)[C@H](CCCNC(=N)N)NC(=O)[C@@H](N)CC(=O)O)C(C)C)C(=O)N[C@H]1Cc2c([nH]c3ccccc23)CN(CC(=O)N[C@@H](Cc2ccccc2)C(=O)O)C1=O	> 219
> 10000 nM	107 nM	70%	CC[C@H](C)[C@H](NC(=O)[C@H](Cc1ccc(O)cc1)NC(=O)[C@@H](NC(=O)[C@@H](N)CCCNC(=N)N)C(C)C)C(=O)N[C@H]1Cc2c([nH]c3ccccc23)CN(CC(=O)N[C@@H](Cc2ccccc2)C(=O)O)C1=O	> 94
> 10000 nM	89.2 nM	> 90%	CC[C@H](C)[C@H](NC(=O)[C@H](Cc1ccc(O)cc1)NC(=O)[C@@H](NC(=O)[C@H](CCCNC(=N)N)NC(=O)[C@@H](N)CC(=O)O)C(C)C)C(=O)N1Cc2cc(O)ccc2C[C@H]1C(=O)N1CCC[C@H]1C(=O)N[C@@H](Cc1ccccc1)C(=O)O (H-DRVYI[Tic(7-OH)]PF-OH)	> 112
174 nM	59.3 nM	> 50%	CC[C@H](C)[C@H](NC(=O)[C@H](Cc1ccc(O)cc1)NC(=O)[C@@H](NC(=O)[C@H](CCCNC(=N)N)NC(=O)[C@@H](N)CC(=O)O)C(C)C)C(=O)N1Cc2ccc(O)cc2C[C@H]1C(=O)N1CCC[C@H]1C(=O)N[C@@H](Cc1ccccc1)C(=O)O (H-DRVYI[X1]PF-OH)	2.9
134 nM	119 nM	> 70%	CC[C@H](C)[C@H](NC(=O)[C@H](Cc1ccc(O)cc1)NC(=O)[C@@H](NC(=O)[C@@H](N)CCCNC(=N)N)C(C)C)C(=O)N1Cc2cc(O)ccc2C[C@H]1C(=O)N1CCC[C@H]1C(=O)N[C@@H](Cc1ccccc1)C(=O)O (H-RVYI[Tic(7-OH)]PF-OH)	1.1
2010 nM	315 nM	> 50%	CC[C@H](C)[C@H](NC(=O)[C@H](Cc1ccc(O)cc1)NC(=O)[C@@H](NC(=O)[C@@H](N)CCCNC(=N)N)C(C)C)C(=O)N1Cc2ccc(O)cc2C[C@H]1C(=O)N1CCC[C@H]1C(=O)N[C@@H](Cc1ccccc1)C(=O)O (H-RVYI[X1]PF-OH)	6.4
72600 nM	–	> 50%	H-DRVYIYPF-OH	18000
